Measured values: ChEMBL document CHEMBL4513216, “Probing the Open Global Health Chemical Diversity Library for Multistage-Active Starting Points for Next-Generation Antimalarials” (ACS Infect Dis, 2020)

Test: Toxicity liver stage against HepG2, at 10uM
Format: cell-based
Design: test concentration 10 uM, cell line HepG2-A16-CD81EGFP
Conditions: human, HepG2-A16-CD81EGFP cells; read-out: INHIBITION
Outline: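 Uninfected HepG2-A16-CD81EGFP cells, 3 × 10^3 per well, 1536-well, plated on prespotted compound at 10 μM final, parasite-free screening media added to match infected plates; puromycin 10 μM positive, DMSO 0.5% negative; run in parallel with 48 h PbLuc assay at 37 °C, 5% CO2; viability by CellTiter-Glo luminescence, normalized to controls.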

c1ccc(-c2noc([C@@H]3Cc4nc[nH]c4CN3)n2)cc1
cytotoxicity at 10 µM: -4.26%

CC(C)CCNC(=O)c1csc(NC2CC2)n1
cytotoxicity at 10 µM: -0.243%

COc1cccc2c1ccn2CCNC(=O)CC(C)C
cytotoxicity at 10 µM: 4.38%

O=C(CC1CCCC1)NCCS(=O)(=O)N1CCN(c2ncccn2)CC1
cytotoxicity at 10 µM: -1%

O=C(COc1ccc(-n2cccn2)nn1)N1CCCC1
cytotoxicity at 10 µM: 1.43%

Cc1nsc(C(=O)NCCc2ccccc2)n1
cytotoxicity at 10 µM: 4.28%

O=C(CCO)N1C[C@H]2CN(c3ccccc3)C(=O)[C@H]2C1
cytotoxicity at 10 µM: 1.35%

CCOCC(=O)N1CCCn2c(CN3CCOCC3)nnc2C1
cytotoxicity at 10 µM: -132%

Cn1nc(C#N)c2c1CN(C(=O)c1ccco1)CCC2
cytotoxicity at 10 µM: -133%

Cc1ccc(Cl)cc1NC(=O)Cn1cc(C(=O)O)ccc1=O
cytotoxicity at 10 µM: -1.45%

O=C1CCCN1Cc1noc(-c2ccc(Cl)cc2)n1
cytotoxicity at 10 µM: 5.56%

CC(C)c1nn(CC(=O)N2CCCCC2)c(=O)c2c1cnn2C(C)(C)C
cytotoxicity at 10 µM: -13.2%

COc1cccc(-c2cc(C(=O)NCCCn3nc(C)cc3C)[nH]n2)c1
cytotoxicity at 10 µM: -5.86%

CCOC(=O)Cc1n[nH]c(-c2cncc(Br)c2)n1
cytotoxicity at 10 µM: 3.24%

O=C(c1ccc(-c2ccc(O)nc2)s1)N1CCCCC1
cytotoxicity at 10 µM: 3.35%

COC(C)C(=O)N(CC(N)=O)Cc1cccc(Oc2ccccc2)c1 (configuration not stated)
cytotoxicity at 10 µM: 1.46%

N#Cc1cnc2cc(F)cc(F)c2c1NC1CCN(CC(N)=O)CC1
cytotoxicity at 10 µM: 0%

CC(c1nc(-c2ccccc2)no1)N1CC(n2cccn2)C1 (configuration not stated)
cytotoxicity at 10 µM: 1.62%

CNC(=O)CN1CCC(CN(C)CCSc2ccccc2)CC1
cytotoxicity at 10 µM: -0.488%

c1nc2onc(C3CC3)c2cc1-c1nnc(C2CC2)o1
cytotoxicity at 10 µM: 8.03%

Cn1ccnc1CN1CCCC1CCc1ccccc1 (configuration not stated)
cytotoxicity at 10 µM: 13.8%

CC(CNC(=O)c1ccco1)N1CCc2sccc2C1 (configuration not stated)
cytotoxicity at 10 µM: 0.107%

NC(=O)CSc1ccccc1NCc1nc(Cc2ccccc2)no1
cytotoxicity at 10 µM: 7.04%

COC1CCN(c2ccc(F)cc2CN(C)C(=O)c2cc[nH]n2)CC1
cytotoxicity at 10 µM: -4.32%

CCCN(Cc1ccccc1O)S(=O)(=O)C(C)CC (configuration not stated)
cytotoxicity at 10 µM: 9.02%

CCc1ccc(S(=O)(=O)Nc2ccn(CC(=O)OC)n2)cc1
cytotoxicity at 10 µM: 7.22%

CCC(C)NC(=O)c1cncc(Br)c1 (configuration not stated)
cytotoxicity at 10 µM: 1.24%

CCc1nnsc1C(=O)NCc1c(C)nn(CCOC)c1C
cytotoxicity at 10 µM: -8.8%

O=C(CS(=O)(=O)c1ncccc1Cl)NC1CCCc2ccccc21 (configuration not stated)
cytotoxicity at 10 µM: -7.69%

CCCOCC(=O)Nc1ncc(I)cc1C
cytotoxicity at 10 µM: 1.46%

Cc1cccc(C(=O)NCC(O)c2ccc(F)cc2F)c1 (configuration not stated)
cytotoxicity at 10 µM: 6.27%

CC(C)c1cc(C(=O)NCc2nc(-c3ccc(F)cc3)n[nH]2)n[nH]1
cytotoxicity at 10 µM: -1.75%

CC(Cn1ccnc1)NS(=O)(=O)c1ccc(F)c(Cl)c1 (configuration not stated)
cytotoxicity at 10 µM: 9.25%

Cc1ccc(Nc2c(C#N)c(=O)n(C)c(=O)n2C)cc1F
cytotoxicity at 10 µM: -4.99%

N#Cc1ccnc(N2CCN(CC(O)c3ccccc3)CC2)c1 (configuration not stated)
cytotoxicity at 10 µM: 0.587%

O=C(c1cccnc1-n1cncn1)N1CCN(c2ccccc2)CC1
cytotoxicity at 10 µM: 4.06%

Cc1cc(NC(=O)NCC(c2ccsc2)N(C)C)n(C)n1 (configuration not stated)
cytotoxicity at 10 µM: -5.33%

Cc1ccc(S(=O)(=O)NC2CCC(=O)NC2)cc1Br (configuration not stated)
cytotoxicity at 10 µM: -2.38%

Cc1ccc(C(=O)Nc2ccc(N(C)C)cn2)n1C
cytotoxicity at 10 µM: -2.48%

CCC(=O)Nc1ccc(C(C)NC(=O)COC)cc1 (configuration not stated)
cytotoxicity at 10 µM: -145%

COCCOCC(=O)Nc1ccc(C)cc1Cl
cytotoxicity at 10 µM: 1.85%

CC(C)NC(=O)c1nnn(-c2ccccc2)c1C1CC1
cytotoxicity at 10 µM: 2.2%

CC(C)N(CCC#N)C(=O)c1cnc(-c2ccc3c(c2)OCO3)s1
cytotoxicity at 10 µM: 0.247%

Cc1cc(N(C)C)nc(N2CCN(C(C)c3nc(C)no3)CC2)n1 (configuration not stated)
cytotoxicity at 10 µM: 2.33%

COc1cc(C)nc(N2CCN(C(C)c3nc(C)no3)CC2)n1 (configuration not stated)
cytotoxicity at 10 µM: 3.55%

CS(=O)(=O)CCOCCNc1ccc(C#N)cc1F
cytotoxicity at 10 µM: -3.34%

Cc1cc(CNc2ccc3nc(C4CC4)sc3c2)no1
cytotoxicity at 10 µM: 0.981%

O=C(CCc1ccccn1)N1CCSC2(CCCCC2)C1
cytotoxicity at 10 µM: 0.547%

O=C(c1cc(F)ccc1O)N1CCN(C2CCSC2)CC1 (configuration not stated)
cytotoxicity at 10 µM: 0.773%

N#Cc1cnc(NCCCN2C(=O)COc3ccccc32)c(Cl)c1
cytotoxicity at 10 µM: -3.64%

CC1CCC(NS(=O)(=O)CC(=O)Nc2ccc(N3CCCC3)cn2)CC1 (configuration not stated)
cytotoxicity at 10 µM: 1.54%

CN(CCCc1cc(-c2ccc(F)cc2)n(C)n1)CC(N)=O
cytotoxicity at 10 µM: -8.71%

CS(=O)(=O)CCOCCNc1ccc2ccc(F)cc2n1
cytotoxicity at 10 µM: 3.55%

O=C(COc1cccc2c1CCC2=O)NCCSc1ccccc1
cytotoxicity at 10 µM: -1.22%

O=C(N[C@H]1CN2CCC1CC2)c1cc(Cn2cnc3ccccc32)[nH]n1
cytotoxicity at 10 µM: -4.26%

O=C1NCCCc2[nH]c(-c3nc(C4CCCCC4)no3)nc21
cytotoxicity at 10 µM: -0.627%

Cn1ccc2c(-c3cc(N4CCCCC4)ncn3)ccnc21
cytotoxicity at 10 µM: -3.46%

COCCCN1CCCC2(CCN(S(=O)(=O)c3cccnc3)C2)C1=O (configuration not stated)
cytotoxicity at 10 µM: 8.21%

O=C(C1CC1)N1CCc2[nH]cnc2C12CCN(C1CCOCC1)CC2
cytotoxicity at 10 µM: -1.16%

Cc1nccc(N2C[C@H](NC(=O)CNS(C)(=O)=O)[C@@H](C3CC3)C2)n1
cytotoxicity at 10 µM: -13.8%

Nc1nc(CCNc2ncnc3c2CCN(C(=O)C2CC2)C3)cs1
cytotoxicity at 10 µM: -6.68%

Cc1c(-c2nnc(SCC(=O)O)n2C(C)c2ccccc2)cnn1C (configuration not stated)
cytotoxicity at 10 µM: -5.43%

COc1ccccc1OCc1cc(C(=O)N2CCC(NC(C)=O)C2)n[nH]1 (configuration not stated)
cytotoxicity at 10 µM: -4.26%

COc1ccc(-c2ccc(C(=O)N3CCOCC3CC(N)=O)o2)cc1 (configuration not stated)
cytotoxicity at 10 µM: 3.16%

CCCc1nc(C)cc(N2CCC3(CCC(=O)N(CCO)C3)CC2)n1
cytotoxicity at 10 µM: -6.71%

O=C(CN1CCCC1c1nc(-c2ccccn2)no1)N1CCOCC1 (configuration not stated)
cytotoxicity at 10 µM: 6.08%

COCc1ccc(C(=O)N2CCc3c(ncnc3N3CCOCC3)C2)o1
cytotoxicity at 10 µM: -2.17%

CCc1nn(C)c(Cl)c1CN1CCC2(C1)CN(C)C(=O)O2 (configuration not stated)
cytotoxicity at 10 µM: 1.95%

CSc1ccc(-c2nc(CN3CCC(CN)C3)c(C)o2)cc1 (configuration not stated)
cytotoxicity at 10 µM: -2.65%

CCN(Cc1cccc(C(=O)Nc2ncc(C)s2)c1)[C@H]1COC[C@@H]1O
cytotoxicity at 10 µM: -2.61%

CCC(CO)N(Cc1ccsc1)Cc1ccccc1C(=O)O (configuration not stated)
cytotoxicity at 10 µM: -14.4%

O=c1c2cccc(F)c2ncn1CCN1CCNCC1
cytotoxicity at 10 µM: -0.812%

O=C(c1cncc(N2CCC3(CCCNC3)C2)n1)N1CCCC1 (configuration not stated)
cytotoxicity at 10 µM: -4.15%

Cc1nc(NCC23CCCN2CCC3)cc(C2CCCNC2)n1 (configuration not stated)
cytotoxicity at 10 µM: 7.54%

CCCc1nnc(NC2CCN(C3CCSCC3)CC2)o1
cytotoxicity at 10 µM: -1.38%

COc1cccnc1-c1ccc(F)c2c1OC(CN)C2 (configuration not stated)
cytotoxicity at 10 µM: 1.74%

COc1ncccc1-c1nc(-c2ccccn2)nn1C1CCN(C)CC1
cytotoxicity at 10 µM: -4.52%

Cc1c(CNC(=O)c2cn(CCC3CCCCN3)nn2)cnn1C (configuration not stated)
cytotoxicity at 10 µM: -3.44%

Cc1cc(N2CCCC(O)(CN(C)C)CC2)nc(-c2ccccc2)n1 (configuration not stated)
cytotoxicity at 10 µM: -9.41%

CCN1CCc2[nH]cnc2C12CCN(c1ccc(Cl)cn1)CC2
cytotoxicity at 10 µM: 6%

CCSCCC(=O)NCc1cc2n(n1)CCN(C(=O)N(C)C)C2
cytotoxicity at 10 µM: -5.38%

COc1ccc(F)c(-c2cc(NCCO)nc(N)n2)c1
cytotoxicity at 10 µM: -1.21%

COc1ccccc1Oc1ncccc1CNC(=O)[C@@H](N)CCO
cytotoxicity at 10 µM: -17.5%

Cc1nc(C(C)NC(=O)COc2ccc(F)cc2)n[nH]1 (configuration not stated)
cytotoxicity at 10 µM: 6.39%

O=C1O[C@@H]2CN(CCc3ccccc3)C[C@@H]2N1CCCN1CCOCC1
cytotoxicity at 10 µM: -3.2%

CS(=O)(=O)NC1CCCN(C(=O)COCc2ccccc2)C1 (configuration not stated)
cytotoxicity at 10 µM: -5.28%

NC(=O)Cn1cc(NC(=O)N2CCN(c3ccccc3)CC2)cn1
cytotoxicity at 10 µM: -8.45%

O=C(Cn1nc(-c2ccc(F)cc2)oc1=O)NCc1ccccc1F
cytotoxicity at 10 µM: -9.04%

CN(CC(=O)NCc1cccnc1N1CCCCC1)C(=O)c1cccs1
cytotoxicity at 10 µM: -14.8%

O=C(c1cccc(F)c1)N1CCCN(Cc2cscn2)CC1
cytotoxicity at 10 µM: -3.13%

c1cnn(CC2CN(CC3CCCCC3)CCO2)c1 (configuration not stated)
cytotoxicity at 10 µM: -7.85%

CC(C)Oc1ccc(C(=O)N2CCC(Nc3cccnn3)CC2)cn1
cytotoxicity at 10 µM: -31%

CNc1cc2c(nn1)CCN(C(=O)c1cc(C)no1)C2
cytotoxicity at 10 µM: -15.8%

O=C(Cc1ccc2c(c1)CCC2)N1CCCC(n2cccn2)C1 (configuration not stated)
cytotoxicity at 10 µM: -7.81%

Cc1ccc(C(=O)N2CCc3c(CNc4ncccn4)cncc3C2)o1
cytotoxicity at 10 µM: 9.21%

Cc1cccc(C(=O)N2C[C@@H]3COC[C@@H](CC(=O)N4CCCC4)[C@@H]3C2)n1
cytotoxicity at 10 µM: -120%

COCc1cnc2n1CCN(C1CCCC1)C2C (configuration not stated)
cytotoxicity at 10 µM: 9.13%

CN(C)[C@@H]1CN(C(=O)c2ccc(C#N)cc2)[C@@H]2CCCO[C@H]12
cytotoxicity at 10 µM: -146%

Cc1cccc(NC(=O)C2CCc3ccccc3N2)c1 (configuration not stated)
cytotoxicity at 10 µM: -5.92%

CCn1ncc2c1C(COC)CN(Cc1cccnc1)C2 (configuration not stated)
cytotoxicity at 10 µM: 0.588%

O=C(c1cnccn1)N1CCCC2(CCN(Cc3ccsc3)CC2)C1
cytotoxicity at 10 µM: 1.55%

CC(C)N1[C@H](CN2CCCC2)C[C@@H]2CN(Cc3ccoc3)CC[C@@H]21
cytotoxicity at 10 µM: -157%

O=C(c1cccc(F)c1)N1C[C@H]2CN(Cc3ccccn3)C[C@H]2C1
cytotoxicity at 10 µM: -1.92%

Cc1ccc2c(n1)N(CCn1cccn1)CCN(S(C)(=O)=O)C2
cytotoxicity at 10 µM: 13.5%

O=C(c1ccc[nH]1)N1CC[C@@H](OCC2CC2)[C@@H]1Cc1cccnc1
cytotoxicity at 10 µM: 0.878%

CN1CC[C@H]2OCC[C@@]2(C(=O)NCCc2ccccn2)C1
cytotoxicity at 10 µM: 1.82%

COCCN1CCC2(CC1)CCN(Cc1ccccn1)CC2
cytotoxicity at 10 µM: -3.54%

CC[C@@H]1N(Cc2ccc(F)cc2)CCC[C@]12CCC(=O)N2CCOC
cytotoxicity at 10 µM: 11.5%

Cc1ccc(C(=O)N2C[C@@H]3CCN(C(C)C)C[C@@H]3C2)cn1
cytotoxicity at 10 µM: -6.54%

CN(C)CCn1c2c(ccc1=O)CCN(C(=O)c1ccoc1)CC2
cytotoxicity at 10 µM: 6.2%

COc1ccc(-n2cc3[nH]c(=O)n(Cc4cccc(F)c4)n3c2=O)cc1
cytotoxicity at 10 µM: 14.8%

Cc1ccc(C)c(CN2C[C@@H]3CC[C@H]2CN(C(=O)c2cccnc2)C3)c1
cytotoxicity at 10 µM: 3.41%
